The record followed here is ChEMBL document CHEMBL1149591, “QSAR studies and pharmacophore identification for arylsubstituted cycloalkenecarboxylic acid methyl esters with affinity for the human dopamine transporter” (Bioorg Med Chem, 2007).

For the assay, the target named is Sodium-dependent dopamine transporter (Homo sapiens, UniProt Q01959). Nature of the assay: Inhibition of human DAT expressed in COS1 cells. Format: cell-based, COS-1. A digest of the protocol:
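COS-1 cells stably transfected with hDAT (pIRES, Blasticidin selection), grown in DMEM/10% FCS at 37 °C, 5% CO2. Membranes homogenized in 150 mM NaCl/50 mM Tris/20 mM EDTA, resuspended in PBSCM.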

Chain of Sodium-dependent dopamine transporter (Q01959 whole entry): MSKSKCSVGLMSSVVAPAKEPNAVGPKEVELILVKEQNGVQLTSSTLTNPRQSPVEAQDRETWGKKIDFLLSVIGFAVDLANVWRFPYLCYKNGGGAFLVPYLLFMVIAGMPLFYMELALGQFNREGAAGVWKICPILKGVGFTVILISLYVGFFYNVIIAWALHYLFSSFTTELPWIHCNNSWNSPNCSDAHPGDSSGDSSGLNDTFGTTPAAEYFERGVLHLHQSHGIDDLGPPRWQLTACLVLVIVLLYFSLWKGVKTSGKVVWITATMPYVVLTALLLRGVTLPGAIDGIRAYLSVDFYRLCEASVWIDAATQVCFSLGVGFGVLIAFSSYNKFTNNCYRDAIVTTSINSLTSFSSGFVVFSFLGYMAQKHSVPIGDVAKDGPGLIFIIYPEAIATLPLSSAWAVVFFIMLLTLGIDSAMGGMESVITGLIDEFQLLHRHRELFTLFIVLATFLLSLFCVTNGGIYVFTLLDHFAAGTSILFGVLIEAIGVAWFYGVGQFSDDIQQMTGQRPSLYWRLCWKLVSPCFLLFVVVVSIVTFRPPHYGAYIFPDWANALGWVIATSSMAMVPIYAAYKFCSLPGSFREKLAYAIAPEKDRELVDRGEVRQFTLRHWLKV

What is called Ki is a measure of affinity in units of concentration, obtained from inhibition or displacement. On to `COC(=O)C1=C(c2cccc(Cl)c2)CCCC1`, for which the Ki (read-out: -Log Ki (converted)) is 117 µM.
On the same count and under the same terms, the value for `COC(=O)C1=C(c2ccc3ccccc3c2)CCCC1` was 11.7 µM; that for `COC(=O)C1=C(c2cccc(Cl)c2)CCC1` was 34.7 µM; that for `COC(=O)C1=C(c2ccc(C(C)=O)cc2)CCC1` was 331 µM.
On to `COC(=O)C1=C(c2ccc(Cl)cc2)C2CCC1N2` (stereo unspecified), for which the Ki (read-out: -Log Ki (converted)) was 26.9 µM.
Consider `COC(=O)C1=C(c2cc(C)c(C)cc2C)C2CCC1C2` (stereo unspecified), for which the Ki (read-out: Ki) stood at 32.2 µM.
With `COC(=O)C1=C(c2ccc(Cl)cc2)C2CCC1O2` (stereo unspecified), the Ki (read-out: -Log Ki (converted)) is 18.2 µM.
On the same count and under the same terms, in the case of `COC(=O)C1=C(c2ccc3ccccc3c2)C2CCC1N2` (stereo unspecified) it was 1.74 µM; in that of `COC(=O)C1=C(c2ccc(-c3ccccc3)cc2)C2CCC1C2` (stereo unspecified), 603 µM.
Same read-out and setting: in the case of `COC(=O)C1=C(c2ccc(Cl)c(Cl)c2)C2CCC1C2` (stereo unspecified) it was 6.76 µM; in that of `COC(=O)C1=C(c2cccc(Cl)c2Cl)C2CCC1C2` (stereo unspecified), 14.8 µM; in that of `COC(=O)C1=C(c2cccc(Cl)c2)C2CCC1N2` (stereo unspecified), 33.9 µM.
On to `COC(=O)C1=C(c2cccc([N+](=O)[O-])c2)C2CCC1N2` (stereo unspecified), for which, for the setting “read-out: Ki”, the Ki came to 232 µM.
In the case of `COC(=O)C1=C(c2ccc(Cl)c(Cl)c2)CCC1`, under “read-out: -Log Ki (converted)”, the Ki is 1.95 µM.
Turning to `COC(=O)C1=C(c2ccc(-c3ccccc3)cc2)C2CCC1N2` (stereo unspecified), under “read-out: -Log Ki (converted)”, the Ki is 24.5 µM.
Still for that read-out and setting: the value for `COC(=O)C1=C(c2ccc3ccccc3c2)C2CCC1C2` (stereo unspecified) was 4.27 µM.
Consider `COC(=O)C1=C(c2ccc(Cl)cc2Cl)C2CCC1C2` (stereo unspecified), for which the Ki (read-out: -Log Ki (converted)) was 22.9 µM.
`COC(=O)C1=C(c2cccc(Cl)c2)C2CCC1C2` (stereo unspecified): for the setting “read-out: -Log Ki (converted)”, the Ki was 105 µM.
With `COC(=O)C1=C(c2ccccc2)C2CCC1N2` (stereo unspecified), where the note is “read-out: -Log Ki (converted)”, the Ki is 447 µM.
The same measure, in the same setting: in the case of `COC(=O)C1=C(c2ccc3ccccc3c2)CCC1` it was 4.17 µM; in that of `COC(=O)C1=C(c2ccc(Cl)c(Cl)c2)C2CCC1N2` (stereo unspecified), 1.1 µM; in that of `COC(=O)C1=C(c2ccccc2)C2CCC1C2` (stereo unspecified), 646 µM.
For the compound `COC(=O)C1=C(c2ccc(Cl)cc2)C2CCC1C2` (stereo unspecified), the Ki (read-out: -Log Ki (converted)) is 25.1 µM.
Same read-out and setting: the value for `COC(=O)C1=C(c2ccccc2Cl)C2CCC1C2` (stereo unspecified) was 372 µM.
`COC(=O)C1=C(c2ccc(C)c(F)c2)C2CCC1C2` (stereo unspecified): the Ki (read-out: Ki) came out at 56 µM.
On the same count and under the same terms, in the case of `COC(=O)C1=C(c2ccc([N+](=O)[O-])cc2)C2CCC1N2` (stereo unspecified) it was 67.9 µM.
